Experiments:
A549 = assay: Antiproliferative activity against human A549 cells assessed as reduction in cell growth incubated for 72 hrs by MTT assay; format: functional, cell-based; details: A549, 72 h
Method in brief: (§1)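 Log-phase cells seeded at 5 × 10³/well and grown 24 h, then exposed to graded compound concentrations for 72 h. MTT (5 mg/mL) added for 4 h; formazan dissolved in DMSO and absorbance read at 490 nm. IC50 calculated from growth inhibition; means ± SD of triplicate experiments.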

HeLa = assay: Antiproliferative activity against human HeLa cells assessed as reduction in cell growth incubated for 72 hrs by MTT assay; format: functional, cell-based; method in brief: as §1
HepG2 = assay: Antiproliferative activity against human HepG2 cells assessed as reduction in cell growth incubated for 72 hrs by MTT assay; format: functional, cell-based; details: HepG2, 72 h; method in brief: as §1
MCF7 = assay: Antiproliferative activity against human MCF7 cells assessed as reduction in cell growth incubated for 72 hrs by MTT assay; format: functional, cell-based; details: MCF7, 72 h; method in brief: as §1
HCT-116 = assay: Antiproliferative activity against human HCT-116 cells assessed as reduction in cell growth incubated for 72 hrs by MTT assay; format: functional, cell-based; details: HCT-116, 72 h; method in brief: as §1
WI-38 = assay: Cytotoxicity against human WI-38 cells assessed as reduction in cell growth incubated for 72 hrs by MTT assay; format: cell-based; details: WI-38, 72 h; method in brief: as §1

| Structure (SMILES) | IC50 (A549) | IC50 (HeLa) | IC50 (HepG2) | IC50 (MCF7) | IC50 (HCT-116) | IC50 (WI-38) |
| --- | --- | --- | --- | --- | --- | --- |
| COc1ccc2c(N(C)c3cc(OC)c(OC)c(OC)c3)nn(C)c2n1 | > 50 µM | 0.59 µM | 2.52 µM | > 50 µM | > 50 µM | 22.8 µM |
| COc1ccc(/C=C\c2cc(OC)c(OC)c(OC)c2)cc1O [COMBRETASTATIN A4] | 0.058 µM | 0.005 µM | 0.28 µM | 0.034 µM | 0.029 µM | 31.6 µM |
| COc1ccc2c(N(c3cc(OC)c(OC)c(OC)c3)C(C)C)n[nH]c2n1 | > 50 µM | 21.2 µM | 24.5 µM | > 50 µM | > 50 µM | 6.04 µM |
| COc1ccc2c(Nc3cc(OC)c(OC)c(OC)c3)nn(C(C)C)c2n1 | 31.9 µM | 12.8 µM | 20 µM | 13.2 µM | 12 µM | 4.32 µM |
| COc1ccc2c(N(c3cc(OC)c(OC)c(OC)c3)C3CCCC3)n[nH]c2n1 | 22.7 µM | 28.4 µM | > 50 µM | > 50 µM | 26.2 µM | 10.4 µM |
| COc1ccc2c(N(c3cc(OC)c(OC)c(OC)c3)C3CCCC3)nn(C3CCCC3)c2n1 | > 50 µM | > 50 µM | > 50 µM | > 50 µM | > 50 µM | 138 µM |
| CCCN(c1cc(OC)c(OC)c(OC)c1)c1n[nH]c2nc(OC)ccc12 | > 50 µM | 0.73 µM | 6.26 µM | 1.37 µM | 5.97 µM | 2.99 µM |
| COc1ccc2c(N(CC(F)F)c3cc(OC)c(OC)c(OC)c3)n[nH]c2n1 | 2.42 µM | 0.17 µM | 18.8 µM | 21.7 µM | 0.47 µM | 1.69 µM |
| COc1ccc2c(Nc3cc(OC)c(OC)c(OC)c3)nn(C)c2n1 | > 50 µM | 6.07 µM | 6.24 µM | > 50 µM | > 50 µM | 2.43 µM |

Source: ChEMBL document CHEMBL4680339, “Synthesis and bioevaluation of N-(3,4,5-trimethoxyphenyl)-1H-pyrazolo[3,4-b]pyridin-3-amines as tubulin polymerization inhibitors with anti-angiogenic effects” (Bioorg Med Chem, 2021)
